From ChEMBL document CHEMBL3867436, “Chemistry of Renieramycins. 15. Synthesis of 22-O-Ester Derivatives of Jorunnamycin A and Their Cytotoxicity against Non-Small-Cell Lung Cancer Cells” (J Nat Prod, 2016) come the findings set out here.

Experiment [1] can be described thus: Cytotoxicity against human NCI-H292 cells assessed as decrease in cell viability after 72 hrs by MTT assay. The format is functional, cell-based. The conditions noted are these: NCI-H292, 72 h. An outline of the steps: (§1)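 Human NSCLC lines (ATCC) seeded at 2 × 10^3 cells/well, adhered overnight, then exposed 72 h to at least five concentrations of analogue in RPMI with ≤0.2% DMSO. MTT 0.5 mg/mL added for 4 h, formazan dissolved in DMSO, absorbance read at 570 nm. Viability relative to untreated cells. IC50 per experiment averaged over three independent triplicate runs on different days (mean ± SD). Cisplatin positive control.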
(In general: Tetrazolium assays rely on reduction of a dye to a coloured formazan, in cell work by metabolically active cells.)

Experiment [2] in a line: Cytotoxicity against human NCI-H460 cells assessed as decrease in cell viability after 72 hrs by MTT assay. Type of experiment: functional, cell-based. The conditions noted are these: NCI-H460, 72 h. An outline of the steps: as §1

As a reminder, the IC50 is the concentration at which inhibition is half-maximal. In the case of `COC1=C(C)C(=O)C2=C(C1=O)[C@H]1[C@@H]3CC4=C(C(=O)C(OC)=C(C)C4=O)[C@H](COC(=O)CC(F)(F)F)N3[C@@H](C#N)[C@H](C2)N1C`, the IC50 in experiment [1] amounted to 570 nM; in experiment [2], 320 nM.
For `COC1=C(C)C(=O)C2=C(C1=O)[C@H]1[C@@H]3CC4=C(C(=O)C(OC)=C(C)C4=O)[C@H](COC(=O)c4ccccn4)N3[C@@H](C#N)[C@H](C2)N1C`, the IC50 is 3.7 nM in experiment [1] and 2.2 nM in experiment [2].
In the case of `COC1=C(C)C(=O)C2=C(C1=O)[C@H]1[C@@H]3CC4=C(C(=O)C(OC)=C(C)C4=O)[C@H](CO)N3[C@@H](C#N)[C@H](C2)N1C`, the values for the IC50 in experiment [1] and in experiment [2] were 220 nM and 160 nM, respectively.
The corresponding values for `COC1=C(C)C(=O)C2=C(C1=O)[C@H]1[C@@H]3CC4=C(C(=O)C(OC)=C(C)C4=O)[C@H](COC(=O)c4cccnc4)N3[C@@H](C#N)[C@H](C2)N1C` are 6.4 nM and 6 nM.
The like results for `COC1=C(C)C(=O)C2=C(C1=O)[C@H]1[C@@H]3CC4=C(C(=O)C(OC)=C(C)C4=O)[C@H](COC(=O)/C=C/c4c(F)c(F)c(F)c(F)c4F)N3[C@@H](C#N)[C@H](C2)N1C` were, in that order, 21 nM and 69 nM.
The like results for `COC1=C(C)C(=O)C2=C(C1=O)[C@H]1[C@@H]3CC4=C(C(=O)C(OC)=C(C)C4=O)[C@H](COC(=O)/C=C/c4cccnc4)N3[C@@H](C#N)[C@H](C2)N1C` were, in that order, 4.9 nM and 2.8 nM.
On to `COC1=C(C)C(=O)C2=C(C1=O)[C@H]1[C@@H]3CC4=C(C(=O)C(OC)=C(C)C4=O)[C@H](COC(=O)/C=C/c4ccccc4)N3[C@@H](C#N)[C@H](C2)N1C`, for which the results for the IC50 in experiment [1] and in experiment [2] were 19 nM and 18 nM, respectively.
The corresponding values for `COC1=C(C)C(=O)C2=C(C1=O)[C@H]1[C@@H]3CC4=C(C(=O)C(OC)=C(C)C4=O)[C@H](COC(=O)/C=C/c4ccc(F)cc4)N3[C@@H](C#N)[C@H](C2)N1C` are 44 nM and 12 nM.
For `COC1=C(C)C(=O)C2=C(C1=O)[C@H]1[C@@H]3CC4=C(C(=O)C(OC)=C(C)C4=O)[C@H](COC(=O)c4ccccc4C(F)(F)F)N3[C@@H](C#N)[C@H](C2)N1C`, the IC50 in experiment [1] came out at 51 nM; in experiment [2], 22 nM.
The corresponding values for `C/C=C(/C)C(=O)OC[C@H]1C2=C(C[C@H]3[C@H]4C5=C(C[C@@H]([C@H](C#N)N13)N4C)C(=O)C(C)=C(OC)C5=O)C(=O)C(C)=C(OC)C2=O` [RENIERAMYCIN M] are 23 nM and 8.3 nM.
Turning to `COC1=C(C)C(=O)C2=C(C1=O)[C@H]1[C@@H]3CC4=C(C(=O)C(OC)=C(C)C4=O)[C@H](COC(=O)c4ccccc4F)N3[C@@H](C#N)[C@H](C2)N1C`, the half-inhibitory concentration (IC50) in experiment [1] turned out to be 30 nM; in experiment [2], 10 nM.
The corresponding values for `COC1=C(C)C(=O)C2=C(C1=O)[C@H]1[C@@H]3CC4=C(C(=O)C(OC)=C(C)C4=O)[C@H](COC(=O)c4ccc(C(F)(F)F)cc4)N3[C@@H](C#N)[C@H](C2)N1C` are 60 nM and 24 nM.
With `COC1=C(C)C(=O)C2=C(C1=O)[C@H]1[C@@H]3CC4=C(C(=O)C(OC)=C(C)C4=O)[C@H](COC(=O)/C=C/c4ccc([N+](=O)[O-])cc4)N3[C@@H](C#N)[C@H](C2)N1C`, the figures for the IC50 in experiment [1] and in experiment [2] were 22 nM and 14 nM, respectively.
For the molecule `COC1=C(C)C(=O)C2=C(C1=O)[C@H]1[C@@H]3CC4=C(C(=O)C(OC)=C(C)C4=O)[C@H](COC(=O)/C=C/c4cccc(F)c4)N3[C@@H](C#N)[C@H](C2)N1C`, the IC50 in experiment [1] was 11 nM; in experiment [2] it was 9.8 nM.
The corresponding values for `COC1=C(C)C(=O)C2=C(C1=O)[C@H]1[C@@H]3CC4=C(C(=O)C(OC)=C(C)C4=O)[C@H](COC(=O)c4ccc(F)cc4)N3[C@@H](C#N)[C@H](C2)N1C` are 56 nM and 22 nM.
Take `COC1=C(C)C(=O)C2=C(C1=O)[C@H]1[C@@H]3CC4=C(C(=O)C(OC)=C(C)C4=O)[C@H](COC(=O)/C=C/c4ccccc4Cl)N3[C@@H](C#N)[C@H](C2)N1C`: the IC50 was 25 nM in experiment [1] and 9 nM in experiment [2].
As for `COC1=C(C)C(=O)C2=C(C1=O)[C@H]1[C@@H]3CC4=C(C(=O)C(OC)=C(C)C4=O)[C@H](COC(=O)c4cccc(F)c4)N3[C@@H](C#N)[C@H](C2)N1C`, the figures for the IC50 in experiment [1] and in experiment [2] were 18 nM and 11 nM, respectively.
The like results for `COC1=C(C)C(=O)C2=C(C1=O)[C@H]1[C@@H]3CC4=C(C(=O)C(OC)=C(C)C4=O)[C@H](COC(=O)c4cccc(C(F)(F)F)c4)N3[C@@H](C#N)[C@H](C2)N1C` were, in that order, 49 nM and 30 nM.
With `COC1=C(C)C(=O)C2=C(C1=O)[C@H]1[C@@H]3CC4=C(C(=O)C(OC)=C(C)C4=O)[C@H](COC(=O)c4ccncc4)N3[C@@H](C#N)[C@H](C2)N1C`, the values for the 50% inhibitory concentration (IC50) in experiment [1] and in experiment [2] were 1.1 nM and 1.6 nM, respectively.
With `COC1=C(C)C(=O)C2=C(C1=O)[C@H]1[C@@H]3CC4=C(C(=O)C(OC)=C(C)C4=O)[C@H](COC(=O)/C=C/c4ccncc4)N3[C@@H](C#N)[C@H](C2)N1C`, the IC50 in experiment [1] and in experiment [2] was 20 nM throughout.
